Results on one compound are retold here after BindingDB's records for doi:10.1021/jm701562x (Johannes Gutenberg University, 2008).

Assay [1] addresses Gamma-aminobutyric acid receptor subunit alpha-1 (Rattus norvegicus, UniProt P62813). Nature of the assay: Agonist activity at rat recombinant GABAA alpha-1-beta-3-gamma-2 receptor expressed in HEK293 cells assessed as normalization of GABA-induced current by whole cell patch-clamp technique. The essentials:
(§1)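 HEK293 cells transiently co-transfected (calcium phosphate) with rat αi, β3 and γ2S cDNAs plus EGFP marker; recorded 2 days later by whole-cell patch clamp in HEPES saline pH 7.35.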

Assay [2] has as its target Gamma-aminobutyric acid receptor subunit alpha-2 (Rattus norvegicus, UniProt P23576). Nature of the assay: Agonist activity at rat recombinant GABAA alpha-2-beta-3-gamma-2 receptor expressed in HEK293 cells assessed as normalization of GABA-induced current by whole cell patch-clamp technique. The essentials: as §1

Structures can show the parent of a compound that is named as a salt.

Sequence of Gamma-aminobutyric acid receptor subunit alpha-1 (P62813 whole entry): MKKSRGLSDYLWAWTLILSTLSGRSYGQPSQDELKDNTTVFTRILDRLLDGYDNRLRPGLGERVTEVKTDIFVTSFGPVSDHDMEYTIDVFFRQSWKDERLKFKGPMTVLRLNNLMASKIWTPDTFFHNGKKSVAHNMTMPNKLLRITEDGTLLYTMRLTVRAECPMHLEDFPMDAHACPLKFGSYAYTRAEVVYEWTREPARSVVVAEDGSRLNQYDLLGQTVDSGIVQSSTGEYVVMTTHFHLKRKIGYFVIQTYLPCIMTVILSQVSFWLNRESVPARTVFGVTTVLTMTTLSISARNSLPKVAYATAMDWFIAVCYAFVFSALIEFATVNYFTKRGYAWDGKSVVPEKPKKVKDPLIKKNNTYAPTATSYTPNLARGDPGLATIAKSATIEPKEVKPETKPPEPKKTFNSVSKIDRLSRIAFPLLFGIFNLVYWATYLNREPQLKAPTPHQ
Sequence of Gamma-aminobutyric acid receptor subunit alpha-2 (P23576 whole entry): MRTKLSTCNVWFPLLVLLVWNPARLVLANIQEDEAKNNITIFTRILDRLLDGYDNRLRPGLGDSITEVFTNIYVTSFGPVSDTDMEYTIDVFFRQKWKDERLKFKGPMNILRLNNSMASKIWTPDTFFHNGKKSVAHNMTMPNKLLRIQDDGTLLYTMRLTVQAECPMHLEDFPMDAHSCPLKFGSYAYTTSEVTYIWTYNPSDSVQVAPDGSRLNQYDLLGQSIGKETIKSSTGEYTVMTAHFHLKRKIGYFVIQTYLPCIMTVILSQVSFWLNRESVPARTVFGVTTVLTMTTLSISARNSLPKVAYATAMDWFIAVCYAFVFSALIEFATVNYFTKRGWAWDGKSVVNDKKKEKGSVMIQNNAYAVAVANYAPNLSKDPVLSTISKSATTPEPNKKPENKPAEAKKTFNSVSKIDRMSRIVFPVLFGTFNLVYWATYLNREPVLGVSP

Usually EC50 stands for the concentration that produces a half-maximal response. Regarding `NCc1n[nH]c(=O)o1` [5-Aminomethyl-3H-[1,3,4]oxadiazol-2-one Hydrochloride], the EC50 in assay [1] was 280 µM; in assay [2], 182 µM.
